According to ChEMBL document CHEMBL1122824, “Synthesis and biological properties of (carboxyalkyl)amino-substituted bicyclic lactam inhibitors of angiotensin converting enzyme” (J Med Chem, 1985):
“And” between values parts separate entries of the source, which are not always exact repeats. Identical values can stand only once.

What was measured:
[1] = biological target: T1, Angiotensin-converting enzyme (Oryctolagus cuniculus, UniProt P12822); experiment: Inhibition of Angiotensin I converting enzyme
T1 sequence (P12822 whole entry): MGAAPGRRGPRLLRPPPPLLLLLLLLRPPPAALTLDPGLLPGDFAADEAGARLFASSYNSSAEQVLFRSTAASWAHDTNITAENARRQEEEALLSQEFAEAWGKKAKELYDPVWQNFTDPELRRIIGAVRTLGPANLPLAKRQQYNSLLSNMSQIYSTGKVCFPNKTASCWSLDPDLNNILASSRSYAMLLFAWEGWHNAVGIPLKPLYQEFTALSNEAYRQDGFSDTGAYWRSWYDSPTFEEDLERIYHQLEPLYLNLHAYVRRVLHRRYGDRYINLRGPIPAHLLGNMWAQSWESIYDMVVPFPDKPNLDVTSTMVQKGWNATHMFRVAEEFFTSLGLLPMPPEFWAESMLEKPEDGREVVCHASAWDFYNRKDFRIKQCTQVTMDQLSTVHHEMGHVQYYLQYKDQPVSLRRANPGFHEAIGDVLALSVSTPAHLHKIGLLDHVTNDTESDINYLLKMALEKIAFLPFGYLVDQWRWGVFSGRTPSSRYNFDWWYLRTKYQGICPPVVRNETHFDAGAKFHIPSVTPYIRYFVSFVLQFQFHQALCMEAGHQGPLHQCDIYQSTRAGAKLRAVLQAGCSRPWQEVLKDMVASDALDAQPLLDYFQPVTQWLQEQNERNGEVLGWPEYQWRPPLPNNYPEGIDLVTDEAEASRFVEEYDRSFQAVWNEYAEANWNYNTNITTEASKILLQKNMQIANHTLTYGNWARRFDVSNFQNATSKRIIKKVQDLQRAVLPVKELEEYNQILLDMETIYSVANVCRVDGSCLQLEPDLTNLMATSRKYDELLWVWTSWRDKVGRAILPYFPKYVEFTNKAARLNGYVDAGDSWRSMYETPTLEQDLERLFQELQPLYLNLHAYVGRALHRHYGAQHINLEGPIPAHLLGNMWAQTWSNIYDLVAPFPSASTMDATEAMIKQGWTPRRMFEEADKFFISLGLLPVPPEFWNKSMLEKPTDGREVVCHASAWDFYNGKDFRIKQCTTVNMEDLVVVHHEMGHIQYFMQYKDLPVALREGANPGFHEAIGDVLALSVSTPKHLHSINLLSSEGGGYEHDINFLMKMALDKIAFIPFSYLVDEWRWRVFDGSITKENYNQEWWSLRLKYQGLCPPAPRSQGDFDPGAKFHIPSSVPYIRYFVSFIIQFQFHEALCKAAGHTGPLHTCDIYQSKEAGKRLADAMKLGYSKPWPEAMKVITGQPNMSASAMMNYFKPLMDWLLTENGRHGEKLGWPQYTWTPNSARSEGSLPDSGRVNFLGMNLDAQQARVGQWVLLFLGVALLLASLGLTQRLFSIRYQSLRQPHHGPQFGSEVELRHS

Rattus norvegicus [2] = experiment: Effects of oral dosing (1 mg/kg) on systolic blood pressure in spontaneously hypertensive rats, day 1,at 2 hr; assay type: functional, Artery
Procedure, shortened: (§1)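 Spontaneously hypertensive rats, 6 per group, were dosed orally once daily for 4 days at 0.1, 1.0 or 10 mg/kg. Systolic pressure was recorded before the first dose and at 2 and 24 h after each daily dose. Values are group mean ±SE with change from predose.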

Rattus norvegicus [3] = experiment: Effects of oral dosing (0.1 mg/kg) on systolic blood pressure in spontaneously hypertensive rats, day 4,at 24 hr; assay type: functional, Artery; procedure, shortened: as §1
Rattus norvegicus [4] = experiment: Effects of oral dosing (10 mg/kg) on systolic blood pressure in spontaneously hypertensive rats, day 3,at 2 hr; assay type: functional, Artery; procedure, shortened: as §1
Rattus norvegicus [5] = experiment: Effects of oral dosing (1 mg/kg) on systolic blood pressure in spontaneously hypertensive rats, day 3,at 24 hr; assay type: functional, Artery; procedure, shortened: as §1
Rattus norvegicus [6] = experiment: Effects of oral dosing (0.1 mg/kg) on systolic blood pressure in spontaneously hypertensive rats, day 2,at 24 hr; assay type: functional, Artery; procedure, shortened: as §1
Rattus norvegicus [7] = experiment: Effects of oral dosing (0.1 mg/kg) on systolic blood pressure in spontaneously hypertensive rats, day 1,at 2 hr; assay type: functional, Artery; procedure, shortened: as §1
Rattus norvegicus [8] = experiment: Effects of oral dosing (10 mg/kg) on systolic blood pressure in spontaneously hypertensive rats, day 1,at 24 hr; assay type: functional, Artery; procedure, shortened: as §1
Rattus norvegicus [9] = experiment: Effects of oral dosing (0.1 mg/kg) on systolic blood pressure in spontaneously hypertensive rats, day 3,at 2 hr; assay type: functional, Artery; procedure, shortened: as §1
Rattus norvegicus [10] = experiment: Effects of oral dosing (10 mg/kg) on systolic blood pressure in spontaneously hypertensive rats, day 4,at 2 hr; assay type: functional, Artery; procedure, shortened: as §1
Rattus norvegicus [11] = experiment: Effects of oral dosing (1 mg/kg) on systolic blood pressure in spontaneously hypertensive rats, day 4,at 24 hr; assay type: functional, Artery; procedure, shortened: as §1
Rattus norvegicus [12] = experiment: Effects of oral dosing (0.1 mg/kg) on systolic blood pressure in spontaneously hypertensive rats, day 4,at 2 hr; assay type: functional, Artery; procedure, shortened: as §1
Rattus norvegicus [13] = experiment: Effects of oral dosing (10 mg/kg) on systolic blood pressure in spontaneously hypertensive rats, day 1,at 2 hr; assay type: functional, Artery; procedure, shortened: as §1
Rattus norvegicus [14] = experiment: Effects of oral dosing (0.1 mg/kg) on systolic blood pressure in spontaneously hypertensive rats, day 2,at 2 hr; assay type: functional, Artery; procedure, shortened: as §1
Rattus norvegicus [15] = experiment: Effects of oral dosing (10 mg/kg) on systolic blood pressure in spontaneously hypertensive rats, day 3,at 24 hr; assay type: functional, Artery; procedure, shortened: as §1
Rattus norvegicus [16] = experiment: Effects of oral dosing (1 mg/kg) on systolic blood pressure in spontaneously hypertensive rats, day 2,at 2 hr; assay type: functional, Artery; procedure, shortened: as §1
Rattus norvegicus [17] = experiment: Effects of oral dosing (1 mg/kg) on systolic blood pressure in spontaneously hypertensive rats, day 3,at 2 hr; assay type: functional, Artery; procedure, shortened: as §1
Rattus norvegicus [18] = experiment: Effects of oral dosing (10 mg/kg) on systolic blood pressure in spontaneously hypertensive rats, day 4,at 24 hr; assay type: functional, Artery; procedure, shortened: as §1
Rattus norvegicus [19] = experiment: Effects of oral dosing (1 mg/kg) on systolic blood pressure in spontaneously hypertensive rats, day 2,at 24 hr; assay type: functional, Artery; procedure, shortened: as §1
Rattus norvegicus [20] = experiment: Effects of oral dosing (10 mg/kg) on systolic blood pressure in spontaneously hypertensive rats, day 2,at 2 hr; assay type: functional, Artery; procedure, shortened: as §1
Rattus norvegicus [21] = experiment: Effects of oral dosing (0.1 mg/kg) on systolic blood pressure in spontaneously hypertensive rats, day 3,at 24 hr; assay type: functional, Artery; procedure, shortened: as §1
Rattus norvegicus [22] = organism: Rattus norvegicus; experiment: Predose systolic blood pressure in spontaneously hypertensive rats; assay type: functional, Artery; procedure, shortened: as §1
Rattus norvegicus [23] = experiment: Effects of oral dosing (0.1 mg/kg) on systolic blood pressure in spontaneously hypertensive rats, day 1,at 24 hr; assay type: functional, Artery; procedure, shortened: as §1
Rattus norvegicus [24] = experiment: Effects of oral dosing (1 mg/kg) on systolic blood pressure in spontaneously hypertensive rats, day 1,at 24 hr; assay type: functional, Artery; procedure, shortened: as §1
Rattus norvegicus [25] = experiment: Effects of oral dosing (1 mg/kg) on systolic blood pressure in spontaneously hypertensive rats, day 4,at 2 hr; assay type: functional, Artery; procedure, shortened: as §1
Rattus norvegicus [26] = experiment: Effects of oral dosing (10 mg/kg) on systolic blood pressure in spontaneously hypertensive rats, day 2,at 24 hr; assay type: functional, Artery; procedure, shortened: as §1

Compound `O=C(O)CN1C(=O)[C@H](N[C@@H](CCc2ccccc2)C(=O)O)Cc2ccccc21` has an IC50 [1] of 5.1 µM.
Work on `O=C(O)CN1C(=O)[C@@H](N[C@@H](CCc2ccccc2)C(=O)O)CCc2ccccc21` (stereo in doubt; 4f) yielded an IC50 [1] of 0.058 µM.
Work on `O=C(O)CN1C(=O)[C@@H](N[C@@H](CCc2ccccc2)C(=O)O)CCCc2ccccc21` yielded an IC50 [1] of 0.004 µM.
With `CCOC(=O)[C@H](CCc1ccccc1)N[C@@H](C)C(=O)N1CCC[C@H]1C(=O)O` the Systolic blood pressure (Rattus norvegicus [2]) was 160 mmHg, the Systolic blood pressure (Rattus norvegicus [3]) was 204 mmHg and the Systolic blood pressure (Rattus norvegicus [4]) was 124.5 mmHg. It also gave a Systolic blood pressure (Rattus norvegicus [5]) of 160 mmHg, a Systolic blood pressure (Rattus norvegicus [6]) of 173.7 mmHg and a Systolic blood pressure (Rattus norvegicus [7]) of 197.5 mmHg. For the same compound, the Systolic blood pressure (Rattus norvegicus [8]) was 168.3 mmHg, the Systolic blood pressure (Rattus norvegicus [9]) was 175.7 mmHg and the Systolic blood pressure (Rattus norvegicus [10]) was 135.5 mmHg. It also gave a Systolic blood pressure (Rattus norvegicus [11]) of 160.8 mmHg, a Systolic blood pressure (Rattus norvegicus [12]) of 168 mmHg and a Systolic blood pressure (Rattus norvegicus [13]) of 152.5 mmHg. The Systolic blood pressure (Rattus norvegicus [14]) was 172 mmHg, the Systolic blood pressure (Rattus norvegicus [15]) was 174 mmHg and the Systolic blood pressure (Rattus norvegicus [16]) was 158.7 mmHg. The Systolic blood pressure (Rattus norvegicus [17]) was 146.7 mmHg, the Systolic blood pressure (Rattus norvegicus [18]) was 159.8 mmHg and the Systolic blood pressure (Rattus norvegicus [19]) was 168.7 mmHg. For the same compound, the Systolic blood pressure (Rattus norvegicus [20]) was 138.5 mmHg, the Systolic blood pressure (Rattus norvegicus [21]) was 173.5 mmHg and the Systolic blood pressure (Rattus norvegicus [22]) was 197.7 mmHg and 186.8 mmHg and 199 mmHg. For the same compound, the Systolic blood pressure (Rattus norvegicus [23]) was 175.8 mmHg, the Systolic blood pressure (Rattus norvegicus [24]) was 169.5 mmHg and the Systolic blood pressure (Rattus norvegicus [25]) was 145 mmHg. For the same compound, the Systolic blood pressure (Rattus norvegicus [26]) was 163 mmHg.
In the case of `O=C(O)CN1C(=O)[C@@H](N[C@@H](CCc2ccccc2)C(=O)O)CCc2ccccc21` (stereo in doubt; 4b), the IC50 [1] is reported as 0.0028 µM.
With `O=C(O)CN1C(=O)[C@@H](N[C@@H](CCc2ccccc2)C(=O)O)Cc2ccccc21` the IC50 [1] was 0.61 µM and 1.2 µM.
`O=C(O)CN1C(=O)[C@@H](N[C@@H](CCc2ccccc2)C(=O)O)CCc2ccccc21` (stereo in doubt; 4e) showed an IC50 [1] of 0.0052 µM.
For `CCOC(=O)[C@H](CCc1ccccc1)N[C@H]1CCc2ccccc2N(CC(=O)O)C1=O.Cl` [BENAZEPRIL HYDROCHLORIDE], the Systolic blood pressure (Rattus norvegicus [2]) was 185.7 mmHg, the Systolic blood pressure (Rattus norvegicus [3]) was 176 mmHg and the Systolic blood pressure (Rattus norvegicus [4]) was 131 mmHg. It also gave a Systolic blood pressure (Rattus norvegicus [5]) of 177.3 mmHg, a Systolic blood pressure (Rattus norvegicus [6]) of 169.8 mmHg and a Systolic blood pressure (Rattus norvegicus [7]) of 193.8 mmHg. For the same compound, the Systolic blood pressure (Rattus norvegicus [8]) was 167.5 mmHg, the Systolic blood pressure (Rattus norvegicus [9]) was 176.2 mmHg and the Systolic blood pressure (Rattus norvegicus [10]) was 130.8 mmHg. For the same compound, the Systolic blood pressure (Rattus norvegicus [11]) was 180.2 mmHg, the Systolic blood pressure (Rattus norvegicus [12]) was 182.8 mmHg and the Systolic blood pressure (Rattus norvegicus [13]) was 162.2 mmHg. It also gave a Systolic blood pressure (Rattus norvegicus [14]) of 195.8 mmHg, a Systolic blood pressure (Rattus norvegicus [15]) of 150.2 mmHg and a Systolic blood pressure (Rattus norvegicus [16]) of 182.8 mmHg. The Systolic blood pressure (Rattus norvegicus [17]) was 166.5 mmHg, the Systolic blood pressure (Rattus norvegicus [18]) was 150 mmHg and the Systolic blood pressure (Rattus norvegicus [19]) was 168.7 mmHg. For the same compound, the Systolic blood pressure (Rattus norvegicus [20]) was 146 mmHg, the Systolic blood pressure (Rattus norvegicus [21]) was 172.4 mmHg and the Systolic blood pressure (Rattus norvegicus [22]) was 193.6 mmHg and 200 mmHg and 198 mmHg. For the same compound, the Systolic blood pressure (Rattus norvegicus [23]) was 186 mmHg, the Systolic blood pressure (Rattus norvegicus [24]) was 185.8 mmHg and the Systolic blood pressure (Rattus norvegicus [25]) was 171.3 mmHg. For the same compound, the Systolic blood pressure (Rattus norvegicus [26]) was 147.3 mmHg.
For `O=C(O)CN1C(=O)[C@H](N[C@@H](CCc2ccccc2)C(=O)O)CCCc2ccccc21`, the IC50 [1] was 0.062 µM.
